≈ marks a conversion by molar mass, not a printed value. Each block holds one compound with its values, some of them ahead of it.
Experiments:
[1] = target: T1, Solute carrier family 12 member 5 (Rattus norvegicus, UniProt Q63633); assay: Antagonist activity of rat KCC2 transporter expressed in human SK-Hep cells assessed as inhibition of N-ethylmaleimide-mediated Rb+ influx after 10 mins by atomic absorption spectroscopy; format: functional, cell-based
T1 sequence (Q63633 whole entry): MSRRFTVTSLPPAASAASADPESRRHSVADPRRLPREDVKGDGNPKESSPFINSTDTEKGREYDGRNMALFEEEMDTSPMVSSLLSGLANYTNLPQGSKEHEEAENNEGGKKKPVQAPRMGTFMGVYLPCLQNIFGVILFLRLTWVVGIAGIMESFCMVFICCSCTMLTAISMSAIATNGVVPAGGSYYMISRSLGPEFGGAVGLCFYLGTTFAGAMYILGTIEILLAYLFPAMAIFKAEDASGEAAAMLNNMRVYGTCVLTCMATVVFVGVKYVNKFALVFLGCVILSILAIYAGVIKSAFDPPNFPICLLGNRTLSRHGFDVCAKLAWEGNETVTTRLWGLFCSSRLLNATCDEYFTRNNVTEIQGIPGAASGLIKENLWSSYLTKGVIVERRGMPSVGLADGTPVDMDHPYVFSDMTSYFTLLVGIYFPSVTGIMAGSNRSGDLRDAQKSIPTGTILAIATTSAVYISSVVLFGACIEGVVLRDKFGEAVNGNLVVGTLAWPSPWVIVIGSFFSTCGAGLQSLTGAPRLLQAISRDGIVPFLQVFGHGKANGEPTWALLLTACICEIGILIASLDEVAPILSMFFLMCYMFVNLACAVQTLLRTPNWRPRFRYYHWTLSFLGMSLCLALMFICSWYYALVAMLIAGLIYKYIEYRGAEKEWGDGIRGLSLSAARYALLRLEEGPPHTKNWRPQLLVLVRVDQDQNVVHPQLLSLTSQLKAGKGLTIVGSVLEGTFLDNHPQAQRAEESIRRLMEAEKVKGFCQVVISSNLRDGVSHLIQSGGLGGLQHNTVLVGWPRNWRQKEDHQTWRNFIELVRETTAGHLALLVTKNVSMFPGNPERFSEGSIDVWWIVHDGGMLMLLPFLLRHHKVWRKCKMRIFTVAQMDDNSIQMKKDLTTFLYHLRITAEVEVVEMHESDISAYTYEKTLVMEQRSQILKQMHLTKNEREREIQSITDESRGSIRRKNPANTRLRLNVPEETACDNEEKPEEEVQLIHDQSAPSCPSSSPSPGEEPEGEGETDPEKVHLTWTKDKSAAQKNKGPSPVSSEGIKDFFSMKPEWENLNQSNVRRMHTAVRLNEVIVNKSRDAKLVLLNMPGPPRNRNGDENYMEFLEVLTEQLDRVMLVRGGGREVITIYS
Summary of the method: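 Rat KCC2 stably expressed in a selected clone. The co-transporter is activated with N-ethylmaleimide in the presence of the test compound, and Rb+ influx is started by adding 5 mM RbCl to the extracellular medium. Influx is stopped after 10 min by repeated washes. Intracellular Rb+ is measured by atomic absorption spectroscopy, and IC50 is reported.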

[2] = Antagonist activity to dog NKCC1 transporter expressed in MDCK cells assessed as inhibition of Cl- free medium-stimulated Rb+ influx at 100 uM after 45 mins by atomic absorption spectroscopy; format: functional, Canis lupus familiaris; details: for inhibition at 100 µM: Canis lupus familiaris, MDCK, 0.75 h
Summary of the method: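 MDCK cells express endogenous canine NKCC1. NKCC1 is activated by incubating the cells for 2 h in Cl−-free medium. Rb+ influx is then stimulated for 45 min by adding 20 mM RbCl to the extracellular solution. Intracellular Rb+ is quantified by atomic absorption spectroscopy, and results are given as percent inhibition.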

[3] = Intrinsic clearance in rat microsomes assessed per mg of protein; format: ADME, Microsome
[4] = Intrinsic clearance in rat hepatocytes assessed per 10^6 cells
[5] = Aqueous solubility in PBS buffer at pH 7.4; format: physicochemical
[6] = AUC in Wistar rat at 6 mg/kg, po; format: ADME, organism-based; set-up: dose 6 mg/kg, route oral; details: plasma
Summary of the method: (§1)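 Male Wistar rats are dosed at 1 mg/kg iv for half-life and clearance, and at 6 mg/kg po for AUC, Cmax and oral bioavailability.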

[7] = Half life in Wistar rat at 1 mg/kg, iv; format: ADME, organism-based; set-up: dose 1 mg/kg, route intravenous; details: in vivo; summary of the method: as §1
[8] = Cmax in Wistar rat at 6 mg/kg, po; format: ADME, organism-based; set-up: dose 6 mg/kg, route oral; details: in vivo; summary of the method: as §1
[9] = Clearance in Wistar rat at 1 mg/kg, iv; format: ADME, organism-based; set-up: dose 1 mg/kg, route intravenous; details: in vivo; summary of the method: as §1
[10] = Oral bioavailability in Wistar rat at 6 mg/kg; format: ADME, organism-based; details: in vivo; summary of the method: as §1
[11] = target: CYP2C9 (Homo sapiens, UniProt P11712); assay: Inhibition of human CYP2C9 at 50 uM; format: ADME
[12] = target: CYP2D6 (Homo sapiens, UniProt P10635); assay: Inhibition of human CYP2D6 at 50 uM; format: ADME
[13] = target: CYP2C19 (Homo sapiens, UniProt P33261); assay: Inhibition of human CYP2C19 at 50 uM; format: ADME
[14] = target: CYP3A4 (Homo sapiens, UniProt P08684); assay: Inhibition of human CYP3A4 at 50 uM; format: ADME
[15] = Apparent permeability across human Caco-2 cells; format: ADME, cell-based
[16] = Drug level in NMRI mouse brain at 43.3 mg/kg, ip after 5 mins; format: ADME, organism-based; set-up: dose 43.3 mg/kg, route intraperitoneal; details: read-out: Drug uptake
Summary of the method: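 NMRI mice are dosed ip at 43.3 mg/kg. Plasma and brain exposure are determined 5 min after dosing, and free brain concentration is reported.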

CYP2C9, sequence (P11712 whole entry): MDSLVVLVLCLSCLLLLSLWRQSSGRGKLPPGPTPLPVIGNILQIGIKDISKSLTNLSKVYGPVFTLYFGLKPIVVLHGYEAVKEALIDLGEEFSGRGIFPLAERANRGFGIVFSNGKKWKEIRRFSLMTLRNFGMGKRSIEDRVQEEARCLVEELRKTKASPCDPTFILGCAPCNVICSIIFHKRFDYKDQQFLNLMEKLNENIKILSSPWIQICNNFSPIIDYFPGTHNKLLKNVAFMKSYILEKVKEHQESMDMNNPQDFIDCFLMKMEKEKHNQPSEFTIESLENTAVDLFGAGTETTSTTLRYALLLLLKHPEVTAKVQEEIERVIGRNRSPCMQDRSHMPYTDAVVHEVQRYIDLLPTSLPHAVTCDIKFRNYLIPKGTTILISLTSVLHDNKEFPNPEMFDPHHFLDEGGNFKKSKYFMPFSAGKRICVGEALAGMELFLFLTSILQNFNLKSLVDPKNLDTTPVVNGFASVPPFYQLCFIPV
CYP2D6, sequence (P10635 whole entry): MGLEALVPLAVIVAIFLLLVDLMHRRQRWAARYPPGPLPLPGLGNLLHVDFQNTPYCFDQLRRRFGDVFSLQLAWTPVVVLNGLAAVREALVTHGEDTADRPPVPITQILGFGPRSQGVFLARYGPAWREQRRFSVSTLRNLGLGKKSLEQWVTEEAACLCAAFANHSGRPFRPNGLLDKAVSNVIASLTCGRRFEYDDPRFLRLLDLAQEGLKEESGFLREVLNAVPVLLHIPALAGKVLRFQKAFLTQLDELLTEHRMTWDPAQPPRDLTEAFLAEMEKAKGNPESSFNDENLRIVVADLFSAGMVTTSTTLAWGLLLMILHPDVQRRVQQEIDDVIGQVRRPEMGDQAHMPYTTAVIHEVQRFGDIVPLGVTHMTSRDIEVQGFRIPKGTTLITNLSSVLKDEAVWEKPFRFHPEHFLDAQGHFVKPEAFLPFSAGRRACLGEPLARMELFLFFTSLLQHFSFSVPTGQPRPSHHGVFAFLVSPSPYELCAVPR
CYP2C19, sequence (P33261 whole entry): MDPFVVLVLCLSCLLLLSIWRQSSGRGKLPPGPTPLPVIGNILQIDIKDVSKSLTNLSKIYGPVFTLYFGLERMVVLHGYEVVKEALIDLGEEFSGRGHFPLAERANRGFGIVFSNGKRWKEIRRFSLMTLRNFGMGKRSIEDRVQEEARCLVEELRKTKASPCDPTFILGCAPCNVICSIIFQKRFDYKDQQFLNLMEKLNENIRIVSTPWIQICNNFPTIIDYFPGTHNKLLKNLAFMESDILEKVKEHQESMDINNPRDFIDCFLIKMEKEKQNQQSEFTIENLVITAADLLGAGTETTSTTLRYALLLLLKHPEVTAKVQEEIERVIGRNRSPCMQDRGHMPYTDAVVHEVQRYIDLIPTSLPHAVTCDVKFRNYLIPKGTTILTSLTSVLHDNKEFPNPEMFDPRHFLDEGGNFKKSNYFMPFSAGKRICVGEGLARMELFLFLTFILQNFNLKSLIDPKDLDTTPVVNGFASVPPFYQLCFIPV
CYP3A4, sequence (P08684 whole entry): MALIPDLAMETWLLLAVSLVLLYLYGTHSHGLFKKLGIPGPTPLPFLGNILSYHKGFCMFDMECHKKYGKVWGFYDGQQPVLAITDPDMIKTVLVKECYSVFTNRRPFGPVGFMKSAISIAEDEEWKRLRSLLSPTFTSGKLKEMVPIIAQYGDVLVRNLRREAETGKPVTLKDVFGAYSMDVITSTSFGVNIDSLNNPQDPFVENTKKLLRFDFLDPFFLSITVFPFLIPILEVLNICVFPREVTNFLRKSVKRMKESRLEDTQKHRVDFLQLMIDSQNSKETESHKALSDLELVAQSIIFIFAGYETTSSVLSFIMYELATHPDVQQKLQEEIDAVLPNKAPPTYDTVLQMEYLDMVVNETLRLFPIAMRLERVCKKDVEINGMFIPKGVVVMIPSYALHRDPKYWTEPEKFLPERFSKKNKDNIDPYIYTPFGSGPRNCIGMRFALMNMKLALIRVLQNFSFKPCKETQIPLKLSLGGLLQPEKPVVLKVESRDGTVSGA

- IC50 [1]: 790 nM
Structure (SMILES): CC(=O)N1CCCC1(Cc1ccc(C)cc1)C(=O)OCc1ccccc1 (stereo unspecified)

- IC50 [1]: 790 nM
Structure (SMILES): CC(=O)N1CCCC1(Cc1ccccc1)C(=O)OCc1ccc(C)cc1 (stereo unspecified)

- IC50 [1]: 200 nM
Structure (SMILES): CC(=O)N1CCCC1(Cc1ccc(F)cc1)C(=O)OCc1ccccc1 (stereo unspecified)

- IC50 [1]: 80000 nM
Structure (SMILES): CCC1(C(=O)OCc2ccccc2)CCCN1C(C)=O (stereo unspecified)

- IC50 [1]: 400 nM
Structure (SMILES): CC(=O)N1CCCC1(Cc1ccc(S(C)(=O)=O)cc1)C(=O)OCc1ccccc1 (single isomer, unassigned; (+))

- IC50 [1]: 4000 nM
Structure (SMILES): O=C(c1ccccc1)N1CCCC1(Cc1ccccc1)C(=O)OCc1ccccc1 (stereo unspecified)

- IC50 [1]: 8000 nM
Structure (SMILES): CC(=O)N1CCCC1(CCc1ccccc1)C(=O)OCc1ccccc1 (stereo unspecified)

- IC50 [1]: 1200 nM
Structure (SMILES): CCC(=O)N1CCCC1(Cc1ccccc1)C(=O)OCc1ccccc1 (stereo unspecified)

- IC50 [1]: 1600 nM
- microsomal CLint [3]: 400 µL/min/mg
- hepatocyte CLint [4]: 23 µL/min/1e6 cells
- solubility [5]: 1 µg/mL (≈ 2.68 µM)
Structure (SMILES): CS(=O)(=O)N1CCCC1(Cc1ccccc1)C(=O)OCc1ccccc1 (stereo unspecified)
- inhibition at 100 µM [2]: < 20%

- IC50 [1]: 80 nM
Structure (SMILES): CC(=O)N1CCCC1(Cc1cccc(C(F)(F)F)c1)C(=O)OCc1ccccc1 (stereo unspecified)

- IC50 [1]: > 100000 nM
Structure (SMILES): CCN1CCCC1(Cc1ccccc1)C(=O)OCc1ccccc1 (stereo unspecified)

- IC50 [1]: 4000 nM
Structure (SMILES): CC(=O)N1CCCC1(Cc1ccccc1)C(=O)OC(C)c1ccccc1 (stereo unspecified)

- IC50 [1]: > 100000 nM
Structure (SMILES): COC(=O)C1(Cc2ccccc2)CCCN1C(C)=O (stereo unspecified)

- IC50 [1]: > 100000 nM
Structure (SMILES): O=C(OCc1ccccc1)C1(Cc2ccccc2)CCCN1 (stereo unspecified)

- IC50 [1]: 10000 nM
Structure (SMILES): CC(=O)N1CCCC1(Cc1ccccc1)C(=O)OCCc1ccccc1 (stereo unspecified)

- IC50 [1]: > 100000 nM
Structure (SMILES): CC(=O)N1CCCC1(Cc1ccccc1)C(=O)OCc1ccncc1 (stereo unspecified)

- IC50 [1]: 60 nM
- microsomal CLint [3]: 356 µL/min/mg
- hepatocyte CLint [4]: 20 µL/min/1e6 cells
- solubility [5]: 0.5 µg/mL (≈ 1.18 µM)
Structure (SMILES): CC(=O)N1CCCC1(Cc1ccc(F)c(C(F)(F)F)c1)C(=O)OCc1ccccc1 (stereo unspecified)
- inhibition at 100 µM [2]: 24%

Structure (SMILES): NS(=O)(=O)c1cc(C(=O)O)c(NCc2ccco2)cc1Cl [FUROSEMIDE]
- inhibition at 100 µM [2]: 100%

- IC50 [1]: 4000 nM
Structure (SMILES): CC(=O)N1CCCC1(Cc1ccc(F)cc1C(F)(F)F)C(=O)OCc1ccccc1 (stereo unspecified)

- AUC [6]: 8.6 ng·h/mL
- IC50 [1]: 790 nM
- half-life [7]: 144 min
- Cmax [8]: 11.9 ng/mL
- clearance [9]: 61 mL/min/kg
- microsomal CLint [3]: 385 µL/min/mg
- hepatocyte CLint [4]: 28 µL/min/1e6 cells
- bioavailability [10]: 0.5%
- solubility [5]: 2 µg/mL (≈ 5.93 µM)
Structure (SMILES): CC(=O)N1CCCC1(Cc1ccccc1)C(=O)OCc1ccccc1 (racemic)
- inhibition (INH) [2]: 44%

- AUC [6]: 726 ng·h/mL
- inhibition at 50 µM [11]: < 30%
- inhibition at 50 µM [12]: < 30%
- inhibition at 50 µM [13]: < 30%
- inhibition at 50 µM [14]: < 30%
- IC50 [1]: 1000 nM
- half-life [7]: 18 min
- Papp [15]: 31 ×10⁻⁶ cm/s
- Cmax [8]: 457 ng/mL
- clearance [9]: 26 mL/min/kg
- microsomal CLint [3]: 16 µL/min/mg
- concentration at 5 min [16]: 6 µM
- hepatocyte CLint [4]: 12 µL/min/1e6 cells
- bioavailability [10]: 18%
- solubility [5]: 500 µg/mL (≈ 1200 µM)
Structure (SMILES): CC(=O)N1CCCC1(Cc1ccc(S(C)(=O)=O)cc1)C(=O)OCc1ccccc1 (stereo in doubt; 13)
- inhibition at 100 µM [2]: 35%

- IC50 [1]: 790 nM
Structure (SMILES): CC(=O)N1CCCC1(Cc1ccsc1)C(=O)OCc1ccccc1 (stereo unspecified)

- IC50 [1]: 32000 nM
Structure (SMILES): CC(=O)N1CCCC1(Cc1ccccc1)C(=O)N(C)Cc1ccccc1 (stereo unspecified)

- IC50 [1]: 6000 nM
Structure (SMILES): CC(=O)N1CCCC1(Cc1ccccc1)C(=O)OCc1ccccc1Cl (stereo unspecified)
